Results collected from several papers.
Each line is one published result; the experiments were not run side by side.
Target: Dual specificity protein kinase CLK2 (CLK2, Homo sapiens, UniProt P49760)

CN(C)C1CCN(CC#Cc2nn(C3CCCC3)c3nc(NCc4ccccc4)ncc23)C1 (centres unmarked)
inhibition (enzyme activity, inhibitor, FRET; 0.1 µM): 8%

O=C1NC(=O)c2cc(Nc3ccc(F)cc3)c(Nc3ccc(F)cc3)cc21
remaining signal (cell-free assay; 0.5 µM): 88.1%

CS(=O)(=O)NCC[C@H](NC(=O)c1cncc2c1cnn2-c1ccc(F)cc1)c1ccnc(S(C)(=O)=O)c1
remaining binding (cell-free assay, competition with immobilised ligand; 1 µM): 100%

Nc1nc(Nc2ccc(S(N)(=O)=O)cc2)sc1C(=O)c1ccccc1[N+](=O)[O-]
inhibition (enzyme activity, inhibitor; 0.1 µM): 60 to 66%

CC1(C)NC(=O)c2[nH]c3c(Cl)c(Cl)ccc3c2C1C#N (centres unmarked)
ΔTm (thermal stability, DSF; 10 µM): 2.7 °C

Cn1cnc(Br)c1C1=CN(c2ncnc3[nH]cnc23)CCS1
inhibition (enzyme activity, inhibitor, radiometric; 2 µM): 97.2%

COc1cc(Cl)c(C(=O)N[C@@H](CN[C@H]2CC[C@@H](N)CC2)Cc2ccc(C#N)cc2)cc1-c1ccc(CN[C@H](C)c2ccc(C)cc2)o1
remaining activity (enzyme activity, inhibitor; 1 µM): 92%

CCCOc1ccc([C@H]2[C@H](C(=O)O)[C@@H](c3ccc4c(c3)OCO4)CN2CC(=O)Nc2c(CC)cccc2CC)cc1
remaining binding (cell-free assay, competition with immobilised ligand; 1 µM): 91%

FC(F)(F)Oc1cccc(-c2cnc3ccc(-c4ccncc4)nn23)c1
activity vs control (enzyme activity, inhibitor, radiometric; 5 µM): 0.623%

O=S(=O)(NC1CCC(c2cc(F)ccc2F)(S(=O)(=O)c2ccc(Cl)cc2)CC1)C(F)(F)F (centres unmarked)
remaining binding (cell-free assay, competition with immobilised ligand; 1 µM): 100%

Oc1cccc(-c2nc(N3CCOCC3)c3oc4ncccc4c3n2)c1
remaining activity (enzyme activity, inhibitor; 10 µM): 25%

COc1cc(Nc2cnc(C#N)c(O[C@H](C)CN(C)C)n2)ncc1-c1cnn(C)c1
remaining activity (enzyme activity, inhibitor, radiometric; 10 µM): 50%

O=C(NCc1ncc(C(F)(F)F)cc1Cl)c1ccc2c(c1)C1(CCS(=O)(=O)CC1)[C@H](C1CC1)N2S(=O)(=O)c1ccc(F)cc1
remaining binding (cell-free assay, competition with immobilised ligand; 1 µM): 100%

Cc1cnc(NC2CCOCC2)nc1-n1cnc(C(=O)NC(CN)c2cc(F)cc(Cl)c2)c1 (centres unmarked)
remaining activity (enzyme activity, inhibitor, radiometric; 1 µM): 78%

CN1CCC2(CC1)NC(=O)c1c(c3ccc(Cl)c(Cl)c3n1C)C2C#N (racemic)
ΔTm (thermal stability, DSF; 10 µM): 1.9 °C

COc1cccc(CNC(=O)c2nc3scc(COCc4ccc(C(=O)O)cc4)c3c(=O)[nH]2)c1
remaining binding (cell-free assay, competition with immobilised ligand; 1 µM): 92.4%

Clc1ccc(Nc2nnc(Cc3ccncc3)c3ccccc23)cc1
remaining signal (cell-free assay; 0.5 µM): 87.6%

O=C(CSc1nc2nccnc2c(=O)n1CCc1ccccc1)Nc1nccs1
inhibition (enzyme activity, inhibitor; 10 µM): 15%

CC(C)(C)c1nc(-c2cccc(NS(=O)(=O)c3c(F)cccc3F)c2F)c(-c2ccnc(N)n2)s1
remaining activity (enzyme activity, inhibitor, radiometric; 1 µM): 98%

CCCCNc1ncc2c(-c3ccc(F)cc3)nn(C[C@H]3CC[C@H](N)CC3)c2n1
inhibition (target engagement in cells, inhibitor, chemoproteomics; 20 mM): 46.4%

CCOCCn1cc(C(=O)Nc2ccc(-n3nc(-c4cccnc4)cc3C(F)(F)F)cn2)ccc1=O
remaining binding (cell-free assay, competition with immobilised ligand; 1 µM): 86%

C#Cc1cccc(Nc2ncnc3cc(OCCOC)c(OCCOC)cc23)c1
remaining signal (cell-free assay; 0.5 µM): 93.4%

CCN(CC)c1ccc(C2=NNC(=O)CC2C)cc1[N+](=O)[O-] (centres unmarked)
remaining activity (enzyme activity, inhibitor; 10 µM): 96%

O=C(Nc1cnn(-c2csc(C(=O)NC3COC3)c2)c1)Nc1c(F)cccc1Cl
remaining activity (enzyme activity, inhibitor; 5 µM): 109%

Cc1ccc(NC(=O)c2ccc(C)c(C(F)(F)F)c2)cc1C#Cc1nn(C2CCC(O)CC2)c2ncnc(N)c12 (centres unmarked)
remaining signal (cell-free assay; 10 µM): 47%

COc1cc(/C=C/C(=O)CC(=O)/C=C/c2ccc(O)c(OC)c2)ccc1O
activity vs control (enzyme activity, inhibitor; 1 µM): 48%

COCCOc1nc(-c2ccc(Cl)nc2)nc2c1CN(C(=O)c1ncn3ccccc13)CC2
remaining binding (cell-free assay, competition with immobilised ligand; 0.1 µM): 100%

Cn1c2c(Cl)c(Cl)ccc2c2cn[nH]c(=O)c21
ΔTm (thermal stability, DSF; 10 µM): 2 °C

CS(=O)(=O)CCNCc1ccc(-c2ccc3ncnc(Nc4ccc(OCc5cccc(F)c5)c(Cl)c4)c3c2)o1
remaining signal (cell-free assay; 0.5 µM): 95.1%

Cn1c2c(c3ccc(Cl)c(Cl)c31)C(C#N)C1(CCCCC1)NC2=O (racemic)
ΔTm (thermal stability, DSF; 10 µM): 2.1 °C

CC(C)CC(=O)N1CCc2nc(-c3ccc(Br)cc3)nc(N(C)Cc3ccccc3)c2C1
remaining binding (cell-free assay, competition with immobilised ligand; 0.1 µM): 100%

COc1cc2ncnc(Nc3ccc(Oc4ccccc4)cc3C)c2cc1OC
inhibition (enzyme activity, inhibitor; 1 µM): 0%

Cc1ccc(C(=O)Nc2ccc(CN3CCN(C)CC3)c(C(F)(F)F)c2)cc1C#Cc1cnc2cccnn12
remaining activity (enzyme activity, inhibitor; 23.5 nM): 94%

Cn1c2c(Cl)c(Cl)ccc2c2cc(N)[nH]c(=O)c21
ΔTm (thermal stability, DSF; 10 µM): 1.3 °C

Cn1c(=O)n(-c2ccc(C(C)(C)C#N)cc2)c2c3cc(-c4cnc5ccccc5c4)ccc3ncc21
remaining activity (enzyme activity, inhibitor; 10 µM): 53%
